The values below come from ChEMBL document CHEMBL1135646, “In vitro photodynamic properties of chalcogenopyrylium analogues of the thiopyrylium antitumor agent AA1” (J Med Chem, 2002).

A short description of data set [1]: Distribution coefficient between octanol and phosphate buffer at pH6.0. The data set is classed as physicochemical. The note with it: pH 6. The essentials:
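Shake-flask partitioning between n-octanol and pH 6 phosphate buffer as the aqueous phase. Mixing for 3–5 min, then 1 h settling, with equilibration at 23 °C. Each phase is quantified by UV–visible spectrophotometry, and the result is reported as log P.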

Data set [2] can be described thus: compound evaluated for dark induced toxicity toward COLO-26, murine colon carcinoma cell line. The data set is classed as cell-based. The note with it: mouse, COLO-26 (Colon 26) murine colon carcinoma cells; read-out: LD50 (the source's name). The method, boiled down:
(§1)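 Colo-26 murine colon carcinoma cells were grown in RPMI 1640 with 10% FCS at 37 °C, 5% CO2, and plated at 5×10^3 cells/well the evening before. After two PBS washes, they took dye at various concentrations in HBSS with 1% FCS at 37 °C. They were then washed, left unirradiated, given growth medium, and kept 24 h. Survival was read by MTT, and LD50 is the 50% kill concentration.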

A short description of data set [3]: Ratio of LD50 value to that of EC50 value. The data set is classed as functional.
The next data set concerns Colon 26. The data set is described as follows: Effective concentration evaluated in light induced toxicity toward COLO-26, murine colon carcinoma cell line after irradiation with 15 J/cm**2 of 360-800nm light. The data set is classed as functional, cell-based. The settings on record: Mus musculus, Colon 26, light or radiation study. The essentials: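 Colo-26 cells in RPMI 1640 with 10% FCS are seeded at 5×10^3 cells/well the evening before. Cells are washed with PBS and given dye in HBSS with 1% FCS for 2 h at 37 °C. After a wash, irradiation in PBS with 1% FCS uses filtered 360–800-nm tungsten-halogen light to 15 J cm⁻². Growth medium is added and cells are held 24 h. MTT read-out; EC50 is the concentration giving 50% cell kill.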

Data set [4] can be described thus: Lethal dose evaluated in dark induced toxicity toward COLO-26, murine colon carcinoma cell line. The note with it: mouse, COLO-26 (Colon 26) murine colon carcinoma cells; read-out: LD50 (the source's name). The method, boiled down:
as §1

As to `Nc1ccc(-c2cc(-c3ccccc3)cc(-c3ccc(N4CCOCC4)cc3)[se+]2)cc1`, in data set [1], the logD (in general, lipophilicity at a set pH, counting ionised and neutral species) is 0.9. In data set [2], the CC50 was 900 nM.

As for `CN(C)c1ccc(-c2cc(-c3ccc(N(C)C)cc3)[se+]c(-c3ccc(N(C)C)cc3)c2)cc1`, the Ratio in data set [3] amounted to 1.7. In the data set on Colon 26, the EC50 (usually the concentration that produces a half-maximal response) came out at 300 nM. Moreover, in data set [1], the logD came out at 2.2. The CC50 in data set [2] came out at 500 nM.

Take `Nc1ccc(-c2cc(-c3ccc(N4CCOCC4)cc3)cc(-c3ccc(N)cc3)[se+]2)cc1`: in data set [3], the Ratio turned out to be 3.2. For the same compound, the concentration giving a half-maximal response (EC50) with Colon 26 was 1200 nM. Moreover, the logD in data set [1] is 1.5. For the same compound, in data set [2], the CC50 was determined as 3800 nM.

For the compound `Nc1ccc(-c2cc(-c3ccccc3)cc(-c3ccc(N4CCOCC4)cc3)[te+]2)cc1`, the logD in data set [1] is 1. Also, the CC50 in data set [2] was found to be 70 nM.

As for `Nc1ccc(-c2cc(-c3ccc(N4CCOCC4)cc3)cc(-c3ccc(N4CCOCC4)cc3)[s+]2)cc1`, the Ratio in data set [3] came to 33. The compound further came in with an EC50 with Colon 26 of 2000 nM. In data set [1], this compound gave a logD of 1.3. Moreover, the CC50 in data set [2] stood at 66000 nM.

For the compound `Nc1ccc(-c2cc(-c3ccc(N4CCOCC4)cc3)cc(-c3ccc(N)cc3)[s+]2)cc1`, the logD in data set [1] worked out at 1.8. Moreover, the CC50 in data set [2] was 800 nM.

For `Nc1ccc(-c2cc(-c3ccc(N4CCOCC4)cc3)cc(-c3ccc(N)cc3)[te+]2)cc1`, in data set [1], the pH-dependent lipophilicity (logD) is 1.9. Moreover, in data set [2], the CC50 came to 1400 nM.

Take `CN(C)c1ccc(-c2cc(-c3ccc(N)cc3)[te+]c(-c3ccc(N)cc3)c2)cc1`: the logD in data set [1] was found to be 2. Besides, the CC50 in data set [2] was found to be 500 nM.

In the case of `Nc1ccc(-c2cc(-c3ccc(N4CCOCC4)cc3)cc(-c3ccc(N4CCOCC4)cc3)[te+]2)cc1`, in data set [3], the Ratio was determined as 1.3. The compound further yielded a concentration for a half-maximal effect (EC50) with Colon 26 of 600 nM. Besides, the logD in data set [1] was found to be 1.6. For the same compound, in data set [2], the CC50 turned out to be 800 nM.

Take `CN(C)c1ccc(-c2cc(-c3ccc(N)cc3)[te+]c(-c3ccc(N4CCOCC4)cc3)c2)cc1`: in data set [4], the CC50 was 500 nM. Further, in data set [1], the logD was determined as 1.

Consider `CN(C)c1ccc(-c2cc(-c3ccc(N)cc3)[s+]c(-c3ccc(N)cc3)c2)cc1`, for which, in data set [1], the logD stood at 1.9. The CC50 in data set [2] came out at 100 nM.

For the compound `Nc1ccc(-c2cc(-c3ccc(N4CCOCC4)cc3)cc(-c3ccc(N4CCOCC4)cc3)[se+]2)cc1`, in data set [3], the Ratio stood at 3.6. Moreover, the EC50 with Colon 26 was found to be 1900 nM. The compound further came in with a pH-dependent lipophilicity (logD) in data set [1] of 1.2. Moreover, the CC50 in data set [2] was 6900 nM.

Turning to `c1cc(N2CCOCC2)ccc1-c1cc(-c2ccc(N3CCOCC3)cc2)[se+]c(-c2ccc(N3CCOCC3)cc2)c1`, the Ratio in data set [3] is 9. In addition, the half-maximal effective concentration (EC50) in the data set on Colon 26 was 800 nM. The same compound gave a logD in data set [1] of 1.2. The CC50 in data set [2] came to 7200 nM.

In data set [1], `Nc1ccc(-c2cc(-c3ccc(N4CCOCC4)cc3)cc(-c3ccccc3)[se+]2)cc1` returned a logD of 1.2. The CC50 in data set [2] came to 6500 nM.

`CN(C)c1ccc(-c2cc(-c3ccccc3)[se+]c(-c3ccc(N)cc3)c2)cc1`: in data set [3], the Ratio turned out to be 13. In the data set with Colon 26, this compound yielded an EC50 of 200 nM. Besides, in data set [1], the log distribution coefficient (logD) worked out at 1.2. In data set [2], the CC50 was 2600 nM.

Take `Nc1ccc(-c2cc(-c3ccccc3)cc(-c3ccc(N4CCOCC4)cc3)[s+]2)cc1`: the logD in data set [1] amounted to 1.1. In data set [2], the CC50 was 1800 nM.

`CN(C)c1ccc(-c2cc(-c3ccccc3)[te+]c(-c3ccc(N)cc3)c2)cc1` yielded a log distribution coefficient (logD) in data set [1] of 1.9. The CC50 in data set [2] came to 600 nM.

As for `CN(C)c1ccc(-c2cc(-c3ccc(N)cc3)[se+]c(-c3ccc(N)cc3)c2)cc1`, in data set [3], the Ratio is 3.8. In addition, the midpoint of the response in the data set with Colon 26, the EC50, lay at 370 nM. The compound further showed a logD in data set [1] of 1.7. In data set [2], the CC50 is 1400 nM.

For `CN(C)c1ccc(-c2cc(-c3ccc(N)cc3)[se+]c(-c3ccc(N4CCOCC4)cc3)c2)cc1`, the Ratio in data set [3] came to 21. Moreover, the concentration for a half-maximal effect (EC50) with Colon 26 is 70 nM. Further, the logD in data set [1] is 1. Also, in data set [2], the CC50 came out at 1500 nM.

Turning to `CN(C)c1ccc(-c2cc(-c3ccc(N(C)C)cc3)[s+]c(-c3ccc(N(C)C)cc3)c2)cc1`, the Ratio in data set [3] was determined as 2.5. For the same compound, in the data set with Colon 26, the midpoint of the response, the EC50, lay at 200 nM. In data set [1], this compound registered a logD of 2.2. Further, in data set [2], the CC50 was 500 nM.

For the compound `CN(C)c1ccc(-c2cc(-c3ccccc3)cc(-c3ccc(N)cc3)[se+]2)cc1`, in data set [1], the log distribution coefficient (logD) turned out to be 1.3. In addition, in data set [2], the CC50 is 400 nM.

Compound `CN(C)c1ccc(-c2cc(-c3ccc(N)cc3)[s+]c(-c3ccc(N4CCOCC4)cc3)c2)cc1` showed a logD in data set [1] of 0.9. Besides, the CC50 in data set [2] was determined as 900 nM.

With `CN(C)c1ccc(-c2cc(-c3ccccc3)[s+]c(-c3ccc(N)cc3)c2)cc1`, in data set [1], the logD was 1.3. For the same compound, in data set [2], the CC50 came out at 70 nM.
